Data reported in ChEMBL document CHEMBL2346506, “Cytotoxicity and modulation of cancer-related signaling by (Z)- and (E)-3,4,3',5'-tetramethoxystilbene isolated from Eugenia rigida” (J Nat Prod, 2013).
Active and inactive are the calls of the source. No cut-off for these calls is given here.

Assays:
[1] = target: T1, Nitric oxide synthase, inducible (Mus musculus, UniProt P29477); experiment: Inhibition of iNOS in LPS-induced mouse RAW264.7 cells assessed as inhibition of […] at measured after 24 hrs; type: cell-based
T1 sequence (P29477 whole entry): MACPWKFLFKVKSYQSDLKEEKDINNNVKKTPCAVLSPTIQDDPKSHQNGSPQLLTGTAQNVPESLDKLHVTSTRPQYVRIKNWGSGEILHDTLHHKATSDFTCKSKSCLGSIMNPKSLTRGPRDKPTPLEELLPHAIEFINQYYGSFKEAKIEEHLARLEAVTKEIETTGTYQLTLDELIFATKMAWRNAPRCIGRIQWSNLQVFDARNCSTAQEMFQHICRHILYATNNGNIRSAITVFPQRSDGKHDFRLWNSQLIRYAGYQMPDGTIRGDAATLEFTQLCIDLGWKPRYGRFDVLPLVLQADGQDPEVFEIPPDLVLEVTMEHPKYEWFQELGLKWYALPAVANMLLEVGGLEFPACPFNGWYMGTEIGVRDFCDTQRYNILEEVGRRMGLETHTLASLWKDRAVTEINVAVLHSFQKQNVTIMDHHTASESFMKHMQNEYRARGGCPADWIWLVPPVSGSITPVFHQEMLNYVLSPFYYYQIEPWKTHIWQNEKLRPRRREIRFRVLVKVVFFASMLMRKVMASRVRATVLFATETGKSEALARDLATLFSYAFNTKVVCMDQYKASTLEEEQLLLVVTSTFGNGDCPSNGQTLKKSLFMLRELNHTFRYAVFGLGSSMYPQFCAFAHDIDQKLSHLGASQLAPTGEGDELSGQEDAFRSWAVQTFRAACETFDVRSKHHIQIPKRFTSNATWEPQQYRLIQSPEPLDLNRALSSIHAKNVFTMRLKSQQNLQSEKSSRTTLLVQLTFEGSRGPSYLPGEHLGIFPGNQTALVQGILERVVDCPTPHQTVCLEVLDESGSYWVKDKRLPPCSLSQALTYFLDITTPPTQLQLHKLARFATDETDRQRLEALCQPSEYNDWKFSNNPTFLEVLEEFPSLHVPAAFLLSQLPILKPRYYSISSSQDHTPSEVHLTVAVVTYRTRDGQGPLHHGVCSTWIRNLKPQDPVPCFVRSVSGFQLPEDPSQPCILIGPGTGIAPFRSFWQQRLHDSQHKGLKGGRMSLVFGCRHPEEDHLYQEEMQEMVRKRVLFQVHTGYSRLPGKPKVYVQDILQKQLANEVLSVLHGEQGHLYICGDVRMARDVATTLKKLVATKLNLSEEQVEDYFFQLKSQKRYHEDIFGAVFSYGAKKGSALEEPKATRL
In short: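 Mouse RAW 264.7 macrophages were seeded at 50 000 cells/well and grown 24 h. They were pretreated with samples for 30 min, then stimulated with LPS at 5 μg/mL for 24 h. Nitrite in the supernatant was measured by Griess reagent, and inhibition was calculated against the vehicle control. IC50 came from dose–response curves, with cytotoxicity checked in parallel.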

HL-60 [2] = experiment: Inhibition of PMA induced ROS generation in human HL60 cells assessed as inhibition of ROA mediated oxidation of DCFH; type: functional, cell-based
In short: (§1)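 HL-60 cells (0.8 × 10⁶/mL) in RPMI-1640 with 10% FBS were pretreated 30 min with compound (0.4–100 μM). PMA (100 ng/mL) was then added for 30 min, followed by DCFH-DA (5 μg/mL) for 15 min. DCF fluorescence read at Ex 485 / Em 530 nm and compared with vehicle control. Trolox served as positive control.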

LLC-PK1 = experiment: Cytotoxicity against pig LLC-PK1 cells assessed as growth inhibition measured after 48 hrs by Neutral Red dye assay; details: Sus scrofa, LLC-PK1, 48 h
[3] = Inhibition of Notch signaling pathway in human HeLa cells assessed as inhibition of PMA induced luciferase treated 30 mins before induction; type: cell-based
In short: (§2)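 Reporter assay in cells transfected with pathway luciferase plasmids. Cells plated at 0.015 × 10⁶ per well in 10% FBS, switched after 24 h to DMEM with 1% FBS, then transfected. 24 h after transfection, compound (final 40, 60, 80 or 100 μM) was added, followed 30 min later by inducer (IL-6, TGF-β, wnt3a or PMA). Luciferase was read 4 or 6 h after induction (6 h for Notch, Wnt, Hedgehog). Value is the IC50 or the lowest concentration giving maximal 50–60% inhibition; two independent experiments.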

[4] = Inhibition of Wnt signaling pathway in human HeLa cells assessed as inhibition of Wnt3a induced luciferase treated 30 mins before induction; type: cell-based; in short: as §2
HL-60 [5] = experiment: Inhibition of PMA induced ROS generation in human HL60 cells assessed as inhibition of ROA mediated oxidation of DCFH at 100 uM; type: functional, cell-based; in short: as §1
[6] = Inhibition of NFkappaB signaling pathway in human HeLa cells assessed as measured as lowest concentration required 50 to 60 % inhibition of PMA induced luciferase treated 30 mins before induction; type: cell-based; in short: as §2
[7] = Inhibition of AP1 signaling pathway in human HeLa cells assessed as inhibition of PMA induced luciferase treated 30 mins before induction; type: cell-based; in short: as §2
[8] = Inhibition of Ets signaling pathway in human HeLa cells assessed as measured as lowest concentration required 50 to 60 % inhibition of PMA induced luciferase treated 30 mins before induction; type: cell-based; in short: as §2
HL-60 [9] = experiment: Cytotoxicity against human HL60 cells assessed as growth inhibition measured after 48 hrs by XTT assay; type: functional, cell-based; details: HL-60, 48 h
[10] = Inhibition of Notch signaling pathway in human HeLa cells assessed as measured as lowest concentration required 50 to 60 % inhibition of PMA induced luciferase treated 30 mins before induction; type: cell-based; in short: as §2
[11] = Inhibition of AP1 signaling pathway in human HeLa cells assessed as measured as lowest concentration required 50 to 60 % inhibition of PMA induced luciferase treated 30 mins before induction; type: cell-based; in short: as §2
HeLa [12] = experiment: Inhibition of smad3/4 signaling pathway in human HeLa cells assessed as inhibition of TGF-beta induced luciferase treated 30 mins before induction; type: functional, cell-based; in short: as §2
KB = experiment: Cytotoxicity against human KB cells assessed as growth inhibition measured after 48 hrs by Neutral Red dye assay
[13] = target: T2, Nitric oxide synthase, inducible (Mus musculus) (UniProt P29477); experiment: Inhibition of iNOS in LPS-induced mouse RAW264.7 cells assessed as inhibition of […] up to 33.3 uM measured after 24 hrs; type: cell-based
T2 sequence (whole entry): T1 sequence (P29477 whole entry)
In short: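 RAW 264.7 macrophages seeded at 50 000 per well and grown 24 h. Compound added 30 min before LPS (5 μg/mL), then cells incubated a further 24 h. Nitrite in the supernatant measured with Griess reagent relative to vehicle control. Parthenolide served as positive control; cytotoxicity checked in parallel.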

BT-549 = experiment: Cytotoxicity against human BT549 cells assessed as growth inhibition measured after 48 hrs by Neutral Red dye assay; details: BT-549, 48 h
HeLa [14] = experiment: Cytotoxicity against human HeLa cells assessed as growth inhibition measured after 48 hrs by Neutral Red dye assay
[15] = Inhibition of Wnt signaling pathway in human HeLa cells assessed as measured as lowest concentration required 50 to 60 % inhibition of Wnt3a induced luciferase treated 30 mins before induction; type: cell-based; in short: as §2
HeLa [16] = experiment: Inhibition of Stat3 signaling pathway in human HeLa cells assessed as measured as lowest concentration required 50 to 60 % inhibition of IL-6 induced luciferase treated 30 mins before induction; type: functional; in short: as §2
SK-MEL = experiment: Cytotoxicity against human SK-MEL cells assessed as growth inhibition measured after 48 hrs by Neutral Red dye assay
[17] = Inhibition of E2F signaling pathway in human HeLa cells assessed as inhibition of PMA induced luciferase at 100 uM treated 30 mins before induction; type: cell-based; in short: as §2
HeLa [18] = experiment: Inhibition of Stat3 signaling pathway in human HeLa cells assessed as inhibition of IL-6 induced luciferase treated 30 mins before induction; type: functional, cell-based; in short: as §2
[19] = target: Myc proto-oncogene protein (Homo sapiens) (UniProt P01106); experiment: Inhibition of Myc signaling pathway in human HeLa cells assessed as measured as lowest concentration required 50 to 60 % inhibition of PMA induced luciferase treated 30 mins before induction; type: cell-based; in short: as §2
Chain of Myc proto-oncogene protein (Homo sapiens) (P01106 whole entry): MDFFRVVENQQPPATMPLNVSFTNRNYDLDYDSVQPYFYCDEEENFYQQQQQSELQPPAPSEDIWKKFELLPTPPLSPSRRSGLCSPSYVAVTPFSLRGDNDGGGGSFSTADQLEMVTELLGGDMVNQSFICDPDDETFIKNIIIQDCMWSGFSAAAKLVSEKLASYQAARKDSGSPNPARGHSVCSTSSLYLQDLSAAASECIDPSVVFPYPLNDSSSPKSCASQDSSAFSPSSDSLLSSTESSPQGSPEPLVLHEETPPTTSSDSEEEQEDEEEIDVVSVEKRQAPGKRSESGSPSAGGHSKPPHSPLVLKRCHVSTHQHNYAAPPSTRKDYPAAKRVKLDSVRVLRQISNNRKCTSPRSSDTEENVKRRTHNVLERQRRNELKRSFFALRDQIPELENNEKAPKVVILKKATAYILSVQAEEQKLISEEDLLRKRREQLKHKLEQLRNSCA

[20] = Inhibition of Ets signaling pathway in human HeLa cells assessed as inhibition of PMA induced luciferase treated 30 mins before induction; type: cell-based; in short: as §2
[21] = Inhibition of NFkappaB signaling pathway in human HeLa cells assessed as inhibition of PMA induced luciferase treated 30 mins before induction; type: cell-based; in short: as §2
[22] = Inhibition of Hedgehog signaling pathway in human HeLa cells assessed as inhibition of PMA induced luciferase at 100 uM treated 30 mins before induction; type: cell-based; in short: as §2
Vero = experiment: Cytotoxicity against african green monkey Vero cells assessed as growth inhibition measured after 48 hrs by Neutral Red dye assay; details: Chlorocebus sabaeus
HeLa [23] = experiment: Inhibition of smad3/4 signaling pathway in human HeLa cells assessed as measured as lowest concentration required 50 to 60 % inhibition of TGF-beta induced luciferase treated 30 mins before induction; type: functional; in short: as §2
SK-OV-3 = experiment: Cytotoxicity against human SKOV3 cells assessed as growth inhibition measured at 100 uM after 48 hrs by […] assay; type: functional, cell-based
[24] = target: Forkhead box protein O1 (Homo sapiens) (UniProt Q12778); experiment: Inhibition of FoxO signaling pathway in human HeLa cells assessed as inhibition of luciferase at 100 uM […]; type: cell-based
Chain of Forkhead box protein O1 (Homo sapiens) (Q12778 whole entry): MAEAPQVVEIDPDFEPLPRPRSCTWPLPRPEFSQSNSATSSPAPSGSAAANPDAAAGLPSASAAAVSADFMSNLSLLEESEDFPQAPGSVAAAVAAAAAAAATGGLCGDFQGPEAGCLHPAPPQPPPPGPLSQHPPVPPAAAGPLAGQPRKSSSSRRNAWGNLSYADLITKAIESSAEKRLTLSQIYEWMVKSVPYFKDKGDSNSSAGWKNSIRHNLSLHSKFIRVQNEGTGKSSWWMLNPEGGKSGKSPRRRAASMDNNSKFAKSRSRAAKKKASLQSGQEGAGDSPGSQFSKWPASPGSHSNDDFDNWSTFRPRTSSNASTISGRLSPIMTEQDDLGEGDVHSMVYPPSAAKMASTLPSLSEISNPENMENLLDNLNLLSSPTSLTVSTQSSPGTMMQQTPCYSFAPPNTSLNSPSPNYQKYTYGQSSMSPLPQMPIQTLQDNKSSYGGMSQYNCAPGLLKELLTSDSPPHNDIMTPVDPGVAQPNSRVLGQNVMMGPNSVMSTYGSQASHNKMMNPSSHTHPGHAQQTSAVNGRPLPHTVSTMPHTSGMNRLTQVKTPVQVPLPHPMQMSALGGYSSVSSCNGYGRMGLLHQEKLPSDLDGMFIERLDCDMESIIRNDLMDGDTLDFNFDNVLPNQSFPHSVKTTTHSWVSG

## C=C1C(=O)O[C@@H]2C3O[C@]3(C)CC/C=C(\C)CC[C@@H]12 (stereo not given in full)
[1]
  IC50: 8 µM

## Cc1c(C)c2c(c(C)c1O)CCC(C)(C(=O)O)O2 (stereo not given) [TROLOX]
HL-60 [2]
  IC50: 1.4 µM

## COc1cc(/C=C\c2ccc(OC)c(OC)c2)cc(OC)c1 [(Z)-3,4,3',5'-TETRAMETHOXYSTILBENE]
LLC-PK1
  IC50: 6 µM
[3]
  IC50: 40 µM
[4]
  IC50: 40 µM
HL-60 [5]
  inhibition: inactive
[6]
  MED: 80 µM
[7]
  IC50: 80 µM
[8]
  MED: 65 µM
HL-60 [9]
  IC50: 4.3 µM
[10]
  MED: 40 µM
[11]
  MED: 80 µM
HeLa [12]
  IC50: 40 µM
KB
  IC50: 4.3 µM
[13]
  inhibition: inactive
BT-549
  IC50: 4 µM
HeLa [14]
  IC50: 3.6 µM
[15]
  MED: 50 µM
HeLa [16]
  MED: 77 µM
SK-MEL
  IC50: 4.3 µM
[17]
  inhibition: < 40%
HeLa [18]
  IC50: 50 µM
[19]
  MED: 65 µM
[20]
  IC50: 40 µM
[21]
  IC50: 80 µM
[22]
  inhibition: < 40%
Vero
  IC50: > 33.3 µM
HeLa [23]
  MED: 55 µM
SK-OV-3
  growth inhibition (GI): inactive
[24]
  inhibition: < 40%
